ChEMBL document CHEMBL1132302, “Identification of pharmacokinetically stable 3, 10-dibromo-8-chlorobenzocycloheptapyridine farnesyl protein transferase inhibitors with potent enzyme and cellular activities” (J Med Chem, 1999)
Values belong to the molecule of their own block, whether it stands above or below them.

What was measured:
[1] = (§1) Bioavailability in mouse (nude) using 20% aqueous hydroxypropyl-beta-cyclodextrin (HPbetaCD) as vehicle 25 mg/kg; type: ADME, organism-based; settings: in vivo; for bioavailability: nude
[2] = Area under curve was determined using 20%aqueous hydroxypropyl-beta-cyclodextrin (HPbetaCD) as vehicle. Compound was administered orally to nude mice at a dose of 25 mg/kg (run time 7 hr); type: ADME, organism-based; set-up: dose 25 mg/kg, route oral; settings: mouse, in vivo, po
Method in brief: (§2)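 Nude mice received 25 mpk in 20% aqueous hydroxypropyl-β-cyclodextrin, by the route the line gives. Serum was collected over a shortened 7-h run rather than 24 h. Each time point used sera from different animals.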

[3] = Area under curve was determined using 20%aqueous hydroxypropyl-beta-cyclodextrin (HPbetaCD) as vehicle. Compound was administered intravenously to nude mice at a dose of 25 mg/kg (run time 7 hr); type: ADME, organism-based; set-up: dose 25 mg/kg, route intravenous; settings: mouse, in vivo, iv; method in brief: as §2
[4] = Maximum concentration (Cmax) using 20%aqueous hydroxypropyl-beta-cyclodextrin (HPbetaCD) as vehicle. compound was administered intravenously to nude mice at a dose of 25 mg/kg; type: ADME, organism-based; set-up: dose 25 mg/kg, route intravenous; settings: mouse, in vivo, iv
Method in brief: (§3)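 Nude mice were dosed at 25 mpk, intravenously or orally as the line states, in 20% aqueous hydroxypropyl-β-cyclodextrin or 0.4% aqueous methyl cellulose. Serum was sampled over 24 h. Each time point came from sera of different animals.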

[5] = Maximum concentration (Cmax) using 20%aqueous hydroxypropyl-beta-cyclodextrin (HPbetaCD) as vehicle. compound was administered orally to nude mice at a dose of 25 mg/kg; type: ADME, organism-based; set-up: dose 25 mg/kg, route oral; settings: mouse, in vivo, po; method in brief: as §3
[6] = target: T1, Protein farnesyltransferase (Homo sapiens, UniProt P49354+P49356); assay: Effect on Ras processing in Cos-1 monkey kidney cells expressing either H-Ras-Val 12-CVLS or H-Ras-Val12.; type: functional, cell-based, Cercopithecidae
Method in brief: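 Ras processing was tested in Cos-1 monkey kidney cells transiently expressing H-Ras-Val12-CVLS or H-Ras-Val12. IC50 values are single-point determinations.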

[7] = (§4) Half life was administered by using 20%aqueous hydroxypropyl-beta-cyclodextrin (HPbetaCD) as vehicle to nude mice at a dose of 25mpk,; type: ADME, organism-based; settings: mouse, in vivo, 25 mg/kg
NIH-3T3 (Mus musculus) [8] = assay: inhibition of tumor colony formation in soft agar
[9] = Percent bioavailability was administered by using 0.4% Methyl cellulose (MC) as vehicle to nude mice at a dose of 25 mg/kg (micronized sample); type: ADME, organism-based; settings: mouse, in vivo, read-out: Bioavailabiility
Method in brief: (§5)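 A micronized sample was given orally at 25 mpk to nude mice in 0.4% aqueous methyl cellulose. Serum was collected over 24 h, with separate animals for each time point.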

[10] = Bioavailability in mouse (nude) (dose 0.4% Methylcellulose (MC) as vehicle 25 mg/kg); type: ADME, organism-based; settings: in vivo
[11] = Maximum concentration (Cmax) using 0.4% Methyl cellulose (MC) as vehicle. compound was administered intravenously to nude mice at a dose of 25 mg/kg; type: ADME, organism-based; set-up: dose 25 mg/kg, route intravenous; settings: mouse, in vivo, iv; method in brief: as §3
[12] = Maximum concentration (Cmax) using 0.4% Methyl cellulose (MC) as vehicle. compound was administered orally to nude mice at a dose of 25 mg/kg; type: ADME, organism-based; set-up: dose 25 mg/kg, route oral; settings: mouse, in vivo, po; method in brief: as §3
[13] = Maximum concentration (Cmax) using 0.4% Methyl cellulose (MC) as vehicle. compound was administered orally to nude mice at a dose of 25 mg/kg (micronized sample); type: ADME, organism-based; set-up: dose 25 mg/kg, route oral; settings: mouse, in vivo, po; method in brief: as §5
[14] = Area under curve was determined using 0.4% Methyl cellulose (MC) as vehicle. Compound was administered intravenously to nude mice at a dose of 25 mg/kg; type: ADME, organism-based; set-up: dose 25 mg/kg, route intravenous; settings: mouse, in vivo, iv; method in brief: as §3
[15] = Area under curve was determined using 0.4% Methyl cellulose (MC) as vehicle. Compound was administered orally to nude mice at a dose of 25 mg/kg; type: ADME, organism-based; set-up: dose 25 mg/kg, route oral; settings: mouse, in vivo, po; method in brief: as §3
[16] = Area under curve was determined using 0.4% Methyl cellulose (MC) as vehicle. Compound was administered orally to nude mice at a dose of 25 mg/kg (micronized sample); type: ADME, organism-based; set-up: dose 25 mg/kg, route oral; settings: mouse, in vivo, po; method in brief: as §5
[17] = (§6) Area under curve was determined using 20%aqueous hydroxypropyl-beta-cyclodextrin (HPbetaCD) as vehicle. Compound was administered intravenously to nude mice at a dose of 25 mg/kg; type: ADME, organism-based; set-up: dose 25 mg/kg, route intravenous; settings: mouse, in vivo, iv; method in brief: as §3
[18] = target: T1, Protein farnesyltransferase; assay: Inhibition of Hras Farnesyl protein transferase (FPT); type: protein-complex assay
[19] = (§7) Area under curve was determined using 20%aqueous hydroxypropyl-beta-cyclodextrin (HPbetaCD) as vehicle. Compound was administered orally to nude mice at a dose of 25 mg/kg; type: ADME, organism-based; set-up: dose 25 mg/kg, route oral; settings: mouse, in vivo, po; method in brief: as §3
NIH-3T3 (Mus musculus) [20] = assay: Inhibition of tumor colony formation in soft agar
[21] = target: T1, Protein farnesyltransferase; assay: Inhibitory activity against Hras Farnesyltransferase (FPT).; type: protein-complex assay
[22] = as §6; type: organism-based; set-up: dose 25 mg/kg; method in brief: as §3
[23] = as §7; type: organism-based; set-up: dose 25 mg/kg; method in brief: as §3
Mus musculus = assay: as §1; type: organism-based
[24] = as §4; type: organism-based
[25] = Half life was administered by using 0.4% Methyl cellulose (MC) as vehicle to nude mice at a dose of 25mpk; settings: mouse, in vivo, 25 mg/kg
[26] = target: T1, Protein farnesyltransferase; assay: Inhibition of [3H]FPP incorporation into His6-H-Ras-CVLS by farnesyl transferase; type: protein-complex assay

SMILES: O=C(CC1CCN(C(=O)c2ccc[n+]([O-])c2)CC1)N1CCC([C@H]2c3ncc(Br)cc3CCc3cc(Cl)cc(Br)c32)CC1
bioavailability [9]: 9.28%
bioavailability [10]: 5.81%
bioavailability [1]: 113%
Cmax [11]: 52.3 µM
Cmax [12]: 0.75 µM
Cmax [13]: 2.27 µM
AUC [14]: 62 µg·h/mL
AUC [15]: 3.6 µg·h/mL
AUC [16]: 5.75 µg·h/mL
AUC [17]: 62 µg·h/mL
Cmax [4]: 52.3 µM
Cmax [5]: 16.2 µM
IC50 [6]: 0.007 µM
IC50 [18]: 0.0021 µM
half-life [7]: 1.42 h
AUC [19]: 70.1 µg·h/mL
IC50 (NIH-3T3 (Mus musculus) [20]): 0.165 µM

SMILES: O=C(CC1CCN(C(=O)c2cc[n+]([O-])cc2)CC1)N1CCC([C@H]2c3ncc(Br)cc3CCc3cc(Cl)cc(Br)c32)CC1
bioavailability [10]: 14.6%
bioavailability [1]: 115%
Cmax [11]: 19.8 µM
Cmax [12]: 1.07 µM
AUC [14]: 13.7 µg·h/mL
AUC [15]: 2 µg·h/mL
AUC [17]: 13.7 µg·h/mL
Cmax [4]: 19.8 µM
Cmax [5]: 9.81 µM
half-life [7]: 1.2 h
AUC [19]: 15.7 µg·h/mL

SMILES: O=C(CC1CCN(S(=O)(=O)Cc2ccccc2)CC1)N1CCC([C@H]2c3ncc(Br)cc3CCc3cc(Cl)cc(Br)c32)CC1
IC50 [6]: 0.35 µM
IC50 [21]: 0.0171 µM

SMILES: C[C@H](N)C(=O)N1CCC(CC(=O)N2CCC([C@H]3c4ncc(Br)cc4CCc4cc(Cl)cc(Br)c43)CC2)CC1
IC50 [6]: 0.14 µM

SMILES: C[C@@H](N)C(=O)N1CCC(CC(=O)N2CCC([C@H]3c4ncc(Br)cc4CCc4cc(Cl)cc(Br)c43)CC2)CC1
IC50 [6]: 0.039 µM
IC50 [21]: 0.0079 µM
IC50 (NIH-3T3 (Mus musculus) [8]): 0.2 µM

SMILES: CNC(=O)N1CCC(CC(=O)N2CCC([C@H]3c4ncc(Br)cc4CCc4cc(Cl)cc(Br)c43)CC2)CC1
IC50 (NIH-3T3 (Mus musculus) [8]): 0.1 µM

SMILES: CCOC(=O)CNC(=O)N1CCC(CC(=O)N2CCC([C@H]3c4ncc(Br)cc4CCc4cc(Cl)cc(Br)c43)CC2)CC1
IC50 (NIH-3T3 (Mus musculus) [8]): 0.31 µM

Further lines, with some results ahead:

bioavailability [1]: 19.5%
AUC at 7 h [2]: 1.97 µg·h/mL
AUC at 7 h [3]: 10.1 µg·h/mL
Cmax [4]: 22.6 µM
Cmax [5]: 2.15 µM
IC50 [6]: < 0.01 µM
half-life [7]: 0.28 h
SMILES: O=C(CC1CCN(C(=O)Cn2cncn2)CC1)N1CCC([C@H]2c3ncc(Br)cc3CCc3cc(Cl)cc(Br)c32)CC1
IC50 (NIH-3T3 (Mus musculus) [8]): 0.11 µM

IC50 [6]: 0.04 µM
SMILES: CCN(CC)C(=O)CN1CCC(CC(=O)N2CCC([C@H]3c4ncc(Br)cc4CCc4cc(Cl)cc(Br)c43)CC2)CC1
IC50 (NIH-3T3 (Mus musculus) [8]): 0.3 µM

Cmax [4]: 80 µM
Cmax [5]: 2.92 µM
SMILES: NCC(=O)N1CCC(CC(=O)N2CCC([C@H]3c4ncc(Br)cc4CCc4cc(Cl)cc(Br)c43)CC2)CC1
AUC [22]: 125000 ng·h/mL
AUC [23]: 5840 ng·h/mL
bioavailability (Mus musculus): 4.7%
T1/2 [24]: 1.4 h

bioavailability [10]: 8.6%
Cmax [11]: 23.4 µM
Cmax [12]: 0.33 µM
AUC [14]: 4.09 µg·h/mL
AUC [15]: 0.35 µg·h/mL
IC50 [6]: < 0.01 µM
half-life [25]: 0.76 h
SMILES: N#CCC(=O)N1CCC(CC(=O)N2CCC([C@H]3c4ncc(Br)cc4CCc4cc(Cl)cc(Br)c43)CC2)CC1
IC50 (NIH-3T3 (Mus musculus) [20]): 0.12 µM

IC50 [6]: 0.025 µM
IC50 [26]: 0.0053 µM
SMILES: O=C(CC1CCN(CC(=O)N2CCOCC2)CC1)N1CCC([C@H]2c3ncc(Br)cc3CCc3cc(Cl)cc(Br)c32)CC1
IC50 (NIH-3T3 (Mus musculus) [8]): 0.1 µM

F [1]: 166%
AUC [17]: 27.1 µg·h/mL
Cmax [4]: 26.2 µM
Cmax [5]: 7.1 µM
IC50 [6]: < 0.01 µM
IC50 [21]: 0.0027 µM
half-life [7]: 1.1 h
AUC [19]: 45 µg·h/mL
SMILES: NC(=O)C(=O)N1CCC(CC(=O)N2CCC([C@H]3c4ncc(Br)cc4CCc4cc(Cl)cc(Br)c43)CC2)CC1
IC50 (NIH-3T3 (Mus musculus) [8]): 0.085 µM
